“And” between values parts separate entries of the source, which are not always exact repeats. Identical values can stand only once.
What was measured:
[1] = test system: Fibroblast; assay: Multiplex assay against human fibroblast; type: toxicity, cell-based
Method in brief: (§1)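 Cells stained live at seeding with Hoechst33342, BioTracker Green Microtubule Cytoskeleton Dye, MitoTracker Red and Annexin V Alexa Fluor 680 were imaged on a CQ1 microscope at 37°C and 5% CO2 after compound addition. Their classification by CellPathfinder machine-learning gating ran from Hoechst high-intensity objects versus normal cells, to healthy, pyknosed or fragmented nuclei among normal cells, to mitotic or apoptotic among pyknosed cells. Tubulin, mitochondrial-mass and membrane-permeability phenotypes are per cents of healthy-nucleus cells.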

[2] = test system: HEK-293T; assay: Multiplex assay against HEK293T; type: toxicity, cell-based; settings: human; method in brief: as §1
[3] = 12 h, 1 µM, compound concentration 1 uM
[4] = 12 h, 10 µM, compound concentration 10 uM
[5] = 24 h, 1 µM, compound concentration 1 uM
[6] = 24 h, 10 µM, compound concentration 10 uM
[7] = 48 h, 1 µM, compound concentration 1 uM
[8] = 48 h, 10 µM, compound concentration 10 uM

## CC(C)(c1ccc(O)cc1)c1ccc(O)cc1 [BISPHENOL A]
[1]; [3]
  Population Apoptotic (%): 18.37% and 18.42%
  Population Fragmented Nuclei (%): 10.19% and 4.35%
  Population Healthy Nuclei (%): 58.6% and 79.13%
  Population Hoechst High Intensity Objects (%): 0%
  Population Membrane Permeable-Phenotype (%): 2.17% and 2.75%
  Population Mitochondria Different-Phenotype (%): 8.7% and 5.49%
  Population Mitotic Cells (%): 81.63% and 81.58%
  Population Normal (%): 100%
  Population Pyknosed Nuclei (%): 31.21% and 16.52%
  Population Tubulin-Different-Phenotype (%): 15.22% and 10.44%
  Total Cell Count: 157 and 230
[1]; [4]
  Population Apoptotic (%): 4.76% and 2.94%
  Population Fragmented Nuclei (%): 8.94% and 3.67%
  Population Healthy Nuclei (%): 67.6% and 82.45%
  Population Hoechst High Intensity Objects (%): 0%
  Population Membrane Permeable-Phenotype (%): 3.31% and 0.99%
  Population Mitochondria Different-Phenotype (%): 7.44% and 5.45%
  Population Mitotic Cells (%): 95.24% and 97.06%
  Population Normal (%): 100%
  Population Pyknosed Nuclei (%): 23.46% and 13.88%
  Population Tubulin-Different-Phenotype (%): 14.88% and 19.31%
  Total Cell Count: 179 and 245
[1]; [5]
  Population Fragmented Nuclei (%): 7.23% and 3.8%
  Population Healthy Nuclei (%): 68.07% and 86.92%
  Population Hoechst High Intensity Objects (%): 0%
  Population Membrane Permeable-Phenotype (%): 4.42% and 3.88%
  Population Mitochondria Different-Phenotype (%): 5.31% and 2.91%
  Population Mitotic Cells (%): 90.24% and 59.09%
  Population Normal (%): 100%
  Population Pyknosed Nuclei (%): 24.7% and 9.28%
  Population Tubulin-Different-Phenotype (%): 14.16% and 12.14%
  Total Cell Count: 166 and 237
[1]; [6]
  Population Apoptotic (%): 6.45% and 4.76%
  Population Fragmented Nuclei (%): 7.18% and 3.7%
  Population Healthy Nuclei (%): 76.92% and 87.65%
  Population Hoechst High Intensity Objects (%): 0%
  Population Membrane Permeable-Phenotype (%): 2.67% and 1.88%
  Population Mitochondria Different-Phenotype (%): 6% and 4.23%
  Population Mitotic Cells (%): 93.55% and 95.24%
  Population Normal (%): 100%
  Population Pyknosed Nuclei (%): 15.9% and 8.64%
  Population Tubulin-Different-Phenotype (%): 16% and 16.43%
  Total Cell Count: 195 and 243
[1]; [7]
  Population Apoptotic (%): 50% and 33.33%
  Population Fragmented Nuclei (%): 8.98% and 4.96%
  Population Healthy Nuclei (%): 86.23% and 86.36%
  Population Hoechst High Intensity Objects (%): 0%
  Population Membrane Permeable-Phenotype (%): 0.69% and 2.39%
  Population Mitochondria Different-Phenotype (%): 11.11% and 3.83%
  Population Mitotic Cells (%): 50% and 66.67%
  Population Normal (%): 100%
  Population Pyknosed Nuclei (%): 4.79% and 8.68%
  Population Tubulin-Different-Phenotype (%): 3.47% and 12.92%
  Total Cell Count: 167 and 242
[1]; [8]
  Population Apoptotic (%): 25% and 14.29%
  Population Fragmented Nuclei (%): 8.49% and 3.36%
  Population Healthy Nuclei (%): 85.85% and 90.76%
  Population Hoechst High Intensity Objects (%): 0%
  Population Membrane Permeable-Phenotype (%): 0% and 4.63%
  Population Mitotic Cells (%): 75% and 85.71%
  Population Normal (%): 100%
  Population Pyknosed Nuclei (%): 5.66% and 5.88%
  Population Tubulin-Different-Phenotype (%): 7.14% and 18.52%
  Total Cell Count: 212 and 238
[2]; [3]
  Population Apoptotic (%): 8.05% and 13.14%
  Population Fragmented Nuclei (%): 5.16% and 3.01%
  Population Hoechst High Intensity Objects (%): 0% and 0.6%
  Population Membrane Permeable-Phenotype (%): 0% and 4.17%
  Population Mitochondria Different-Phenotype (%): 34.18% and 33.33%
  Population Mitotic Cells (%): 91.95% and 86.86%
  Population Normal (%): 100% and 99.4%
  Population Pyknosed Nuclei (%): 36.61% and 82.53%
  Total Cell Count: 407 and 167
[2]; [4]
  Population Apoptotic (%): 10.57% and 14.78%
  Population Fragmented Nuclei (%): 4.23% and 2.74%
  Population Hoechst High Intensity Objects (%): 1.19% and 0.68%
  Population Membrane Permeable-Phenotype (%): 0%
  Population Mitochondria Different-Phenotype (%): 37.63% and 18.52%
  Population Mitotic Cells (%): 89.43% and 85.22%
  Population Normal (%): 98.81% and 99.32%
  Population Pyknosed Nuclei (%): 37.16% and 78.77%
  Total Cell Count: 335 and 147
[2]; [5]
  Population Apoptotic (%): 12.93% and 13.39%
  Population Fragmented Nuclei (%): 1.95% and 0.56%
  Population Healthy Nuclei (%): 77.52% and 28.89%
  Population Hoechst High Intensity Objects (%): 0.18% and 0%
  Population Membrane Permeable-Phenotype (%): 1.6% and 1.92%
  Population Mitochondria Different-Phenotype (%): 13.7% and 15.38%
  Population Mitotic Cells (%): 87.07% and 86.61%
  Population Normal (%): 99.82% and 100%
  Population Tubulin-Different-Phenotype (%): 9.82% and 13.46%

Reference: ChEMBL document CHEMBL5724801, “EUbOPEN Chemogenomics Library - Multiplex” (2024)
